Screens: PubChem BioAssay, several laboratories
RAM inhibit: inhibitors of the yeast RAM network, primary screen, dse1pr::URA3 reporter, 5-FOA selection | S. cerevisiae dse1pr::URA3 reporter, 5-FOA growth OD615, 2 d; analog-sensitive cbk1-as2 kinase mutant strain | 190,000 tested, 1.8% active | AID 868, 2007 | inhibition, % at 50 µM;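 active means inhibition above a set limit, 3 SD over mean compound inhibition, cut at about 8.4% in these data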;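 further: inhibition rescues growth on 5-FOA so higher OD means more RAM inhibition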
L major viab: Leishmania major promastigote growth inhibition, primary screen; 200,000 tested, 9% active; inhibition, % at 10 µM; Leishmania major promastigotes, resazurin fluorescence viability; AID 1063, 2008; in the data active means inhibition above about 50%;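 further: promastigotes grown with compound for 44 hours at 28 °C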
ABCB1 inh: ABCB1 efflux pump inhibitors, primary screen, cell-based, multiplex, flow cytometry, ABCG2 counter-screen. ATP-dependent translocase ABCB1 (Homo sapiens), P08183. CCRF-Adr cells, JC-1 efflux. inhibition, % at 6.6 µM. 190,000 tested, 0.067% active. AID 1326, 2008; in the data active means inhibition above about 40%;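 further: higher value means more JC-1 retained so stronger ABCB1 efflux block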
WT yeast gro inh: growth inhibition of WT strain, primary screen, mitochondrial fusion inhibitor project, WT and mutant strains, chemical genetic. AID 1362, 2008. mitochondrial fusion phenotypic screen. 190,000 tested, 2.1% active. inhibition, % at 10 µM; in the data active means inhibition above about 58%; tested in S. cerevisiae
ABCG2 inh: ABCG2 efflux pump inhibitors, primary screen, multiplex with ABCB1, IgMXP3 cells, flow cytometry. Broad substrate specificity ATP-binding cassette transporter ABCG2 (Homo sapiens), Q9UNQ0. JC-1 efflux. inhibition, % at 6.6 µM. 190,000 tested, 0.1% active. AID 1325, 2008;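 active means inhibition above 80%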
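Read-out basis: Efflux inhibition in percent versus controls | Test system: ABCG2 IgMXP3 and barcoded ABCB1 CCRF-Adr cell mix | Quantity: 3 million cells/mL in well | Schedule: 10 min at 25 °C | Control set: Nicardipine as high control, DMSO as low control | Reagent: JC-1 as fluorescent efflux pump substrate | Signal: Flow cytometry of retained JC-1 fluorescence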
A number is an active result; 0 = inactive; - = no result shown. Shown are actives, neighbours in structure and some others; about 12% of the full set was active somewhere.

SMILES	RAM inhibit	L major viab	ABCB1 inh	WT yeast gro inh	ABCG2 inh
Cc1ccc(-c2csc3ncnc(NCCN4CCOCC4)c23)cc1	0	0	0	0	0
CCCCn1c(N2CCC(Cc3ccccc3)CC2)nc2c1c(=O)[nH]c(=O)n2C	0	78.4	0	67.7	0
CCN(c1ccccc1)S(=O)(=O)c1ccc(C(=O)Nc2nnc(-c3ccco3)o2)cc1	0	99	0	0	0
Cc1ccc(NC(=O)c2ccccc2)s1	0	69	0	0	0
OC(CNCC1CCCO1)Cn1c2ccc(Cl)cc2c2cc(Cl)ccc21 (centres undefined)	0	100	0	0	0
Cc1[nH]c2ccccc2c1CCNC(=O)c1ccc2c(c1[N+](=O)[O-])C(=O)c1ccccc1C2=O	0	95	0	0	0
COc1ccc(-c2nn(-c3ccccc3)cc2C(=O)N/N=C/c2ccc([N+](=O)[O-])o2)cc1	0	65	0	0	0
COC(=O)CSc1nc2[nH]ncc2c(=O)[nH]1	0	0	0	0	0
CC(/C=N/n1c(-c2ccc(Cl)cc2)n[nH]c1=S)=C\c1ccco1	0	0	0	71.9	0
O=C(CCc1ccccc1)NNC(=O)Cc1ccccc1	0	0	0	0	0
COC(CNC(=O)C1CCN(C(=O)c2cc3oc(C)cc3n2Cc2c(F)cccc2Cl)CC1)OC	0	0	0	0	0
CCOc1ccc(-n2cc(C(=O)Nc3cccc(Cl)c3)c3cc(OC)c(OC)cc3c2=O)cc1	8.9	0	0	0	0
CCC(=O)c1c(NCCc2ccccc2)cc(C)oc1=O	0	0	0	0	0
O=S(=O)(NCCCN1CCOCC1)c1ccc2ccccc2c1	0	91	0	0	0
N#CCC(=O)c1sccc1-n1cccc1	0	0	0	0	0
Cc1ccc(C(=O)N/N=C2\CCCc3ccccc32)c(C)c1	0	0	0	0	0
Cc1cc(C)c2cc(C#N)c(N3CCCC3)nc2c1	0	0	0	0	0
CCOCCCNC(=S)N1CCCN(c2nc3cc(C)ccc3cc2C#N)CC1	0	0	0	0	0
CC(=O)N1/C(=C/c2ccc(N(C)C)cc2)C(=O)c2ccccc21	0	100.3	0	62.6	0
CCC(C)c1ccc2oc(-c3ccc(NC(=O)c4ncn[nH]4)cc3)nc2c1 (centres undefined)	0	65	0	0	0
CCOc1cccc2cc(C(=O)N3CCc4ccccc43)c(=O)oc12	0	0	0	0	0
CCN(CC)S(=O)(=O)c1cc([N+](=O)[O-])ccc1NNC(=O)Nc1ccc(Cl)c(Cl)c1	0	100	0	0	0
Cc1cccc(NS(=O)(=O)c2cc(C(=O)NCCC3=CCCCC3)ccc2Cl)c1	0	0	0	0	0
CCCn1c(SCC(=O)NCc2ccc(Cl)cc2)n[nH]c1=O	0	0	0	0	0
O=C(c1ccc(F)cc1)C1CCN(S(=O)(=O)c2ccccc2)CC1	0	0	0	0	0
SMILES	RAM inhibit	L major viab	ABCB1 inh	WT yeast gro inh	ABCG2 inh
O=C(/C=N/NC(=O)c1ccccc1Br)c1ccccc1	0	0	0	0	0
O=C(CC1SC(=O)N(c2ccccc2)C1=O)Nc1ccccc1 (centres undefined)	0	0	0	0	0
CN(C)c1nc2ccccc2c(N)c1-c1ccccc1	0	95.9	0	0	0
COC(=O)[C@H](C)NC(=O)Nc1cc(OC)ccc1OC	0	0	0	0	0
O=C(Nc1ccc(Br)cc1F)c1ccc2c(c1)N(Cc1ccccc1)C(=O)CS2=O (centres undefined)	0	100	0	0	0
Cc1ccc(C(=O)c2c(NC(=O)CSc3nnc(N)s3)sc3c2CCCC3)cc1	0	76	0	0	0
O=C(CCSc1ccc(Br)cc1)Nc1cccnc1	0	0	0	0	0
O=C(CSc1nnc(-c2ccc(O)cc2)n1Cc1ccco1)c1cccs1	0	0	0	0	0
CCCCNc1oc(-c2ccc(OC)cc2)nc1S(=O)(=O)c1ccccc1	0	0	0	-	0
CCCCCCCCOC(=O)c1ccc(N)cc1	0	0	0	0	0
Fc1ccccc1NC(=S)Nc1ccc(Br)cc1	0	0	0	61.7	0
CNc1nc(OC)nc(N(C#N)CN2C(=O)c3ccccc3S2(=O)=O)n1	0	0	0	0	0
Cc1cccc(C)c1NC(=S)N(CCCN1CCOCC1)Cc1cccnc1	0	0	0	0	0
Cc1cc(NC(=O)CSc2nnc(C3CC3)n2N)c([N+](=O)[O-])cc1C	0	0	0	0	0
Cc1c(Cl)cccc1NC(=S)N1CCCN(Cc2ccccc2F)C1	0	82	0	0	0
COc1cc2c(cc1NC(=O)CSc1nc3ccc(C)cc3[nH]1)oc1ccccc12	0	65	0	0	0
Cc1cc(C)cc(CC(Cc2nc3ccccc3[nH]2)c2nc3ccccc3[nH]2)c1 (centres undefined)	0	91	0	0	0
COc1ccc(/C=C2\SC(=O)N(CCNC(=O)C3CCN(S(=O)(=O)c4cccs4)CC3)C2=O)cc1	0	63.5	0	0	0
c1ccc(-c2cc(-c3nc4ccccc4[nH]3)c3ccccc3n2)cc1	0	0	0	60	0
CN(CCc1ccccn1)C(=O)CCC1CCCN(C(=O)c2ccsc2)C1 (centres undefined)	0	0	0	0	0
CC(C(=O)NCCC1=CCCCC1)c1ccc([N+](=O)[O-])cc1 (centres undefined)	0	0	0	0	0
Cc1c(/C=N/NC(=O)CNc2ccccc2)c2ccccn2c1C(=O)c1ccccc1	0	0	0	0	0
CC1(C)CC2(CCO1)OC(=O)CC2C(=O)Nc1ccccc1Cl (centres undefined)	0	0	0	0	0
Fc1ccc(CN2CCCN(Cc3nc(-c4ccc5c(c4)OCO5)no3)CC2)cc1	0	95	0	0	0
O=C(CCCn1c(=S)[nH]c2cc3c(cc2c1=O)OCO3)N1CCN(c2ccccc2)CC1	0	0	0	0	0
SMILES	RAM inhibit	L major viab	ABCB1 inh	WT yeast gro inh	ABCG2 inh
O=C(CNC(=O)c1ccccc1F)Nc1ccccc1C(F)(F)F	0	0	0	0	0
C/C(=N\OCC(=O)Nc1ccc(F)c(F)c1F)c1cc2ccccc2o1	0	0	0	0	0
CCOc1ccc2nc(N3CCC(C(=O)N4CCN(C5CCCCC5)CC4)CC3)sc2c1	0	95	0	0	0
O=C(c1ccc(F)cc1)n1c(NCc2ccccc2)n[nH]c1=S	0	0	0	0	0
CC(C(=O)N1CCCc2c1c(=O)oc1ccc(O)cc21)N1CCc2ccccc2C1 (centres undefined)	0	95	0	0	0
CCN(CC)c1ccc(NC(=O)COc2ccccc2C#N)cc1S(=O)(=O)Nc1ccc(OC)cc1	0	99.3	0	0	0
COc1ccc(NC(=S)N2CCN(Cc3ccc(C)cc3)CC2)cc1	0	62	0	0	0
CCC(=O)N1CCN(c2ccc(OC)cc2[N+](=O)[O-])CC1	0	0	0	0	0
